# Published values collected from several papers.
# Target: Tyrosine-protein kinase receptor Tie-1 (TIE1, Homo sapiens, UniProt P35590)
Structure (SMILES),assay,setting,remaining binding
FC(F)(F)Oc1cccc(-c2cnc3ccc(-c4ccncc4)nn23)c1,"cell-free assay, competition with immobilised ligand",5 µM,84%
N[C@@H]1CCN(c2nccc(-c3cnn4ncccc34)n2)C1,binding,1 µM,100%
COc1cnc(Nc2cccc(S(N)(=O)=O)c2)nc1N1CCN(c2ccccc2)CC1,"binding, competition with immobilised ligand",1 µM,99%
Cc1noc([C@H]2C[C@@H](c3ccc(C(F)(F)F)cc3)CN(C(=O)N3CCS(=O)(=O)C3)C2)n1,"cell-free assay, competition with immobilised ligand",1 µM,89%
CN(CCCC(F)(F)F)c1nccc(-c2cnn3ncccc23)n1,binding,1 µM,100%
O=C(NCC1CCOCC1)c1n[nH]cc1NC(=O)c1c(F)cccc1F,"binding, competition with immobilised ligand",1 µM,85%
CN(C)c1nccc(-c2cnn3ncccc23)n1,binding,1 µM,100%
O=C(O)[C@@H]1[C@@H](Cn2nnc3ccccc3c2=O)CC[C@H]1C(=O)c1ccc(OCCC2CCOCC2)cc1,"cell-free assay, competition with immobilised ligand",1 µM,100%
F[C@@H]1CCN(c2nccc(-c3cnn4ncccc34)n2)C1,binding,1 µM,100%
Cc1cc(-n2nc(Cc3cc(F)cc(C(F)(F)F)c3)nc2C)ccc1C(N)=O,"cell-free assay, competition with immobilised ligand",1 µM,100%
Nc1ncc2c(n1)-c1c([nH]c3ccc(C#CC4CC4)cc13)CCCC2,"binding, competition with immobilised ligand",1 µM,96%
CC1CCCN1c1nccc(-c2cnn3ncccc23)n1 (stereo not shown),binding,1 µM,100%
O=C(NCCCN1CCOCC1)c1ccc(Nc2nccc(-c3cc4ccccc4s3)n2)cc1,"binding, competition with immobilised ligand",1 µM,48%
CN(C)c1nccc(-c2cnc3ncccn23)n1,binding,1 µM,83%
C[C@@H](c1cccc(C#N)c1)n1cc(Cl)cc(C(N)=O)c1=N,"cell-free assay, competition with immobilised ligand",1 µM,87%
O=C(c1ccc(Nc2ncc(Cl)c(-c3cc4ccccc4s3)n2)cc1)N1CCC(N2CCCC2)CC1,"binding, competition with immobilised ligand",1 µM,4.8%
CCc1ccccc1C(=O)Nc1n[nH]c2c(C)c(F)c(C3C(C#N)=C(C)N(C)C(C)=C3C#N)cc12,"cell-free assay, competition with immobilised ligand",1 µM,100%
C[C@H]1CCN(c2nccc(-c3cnn4ncccc34)n2)C1,binding,1 µM,75%
C[C@H](NC(=O)c1cnc2n1[C@](C)(Cc1ccc(C#N)cc1)C(=O)N2c1cc(Cl)c(F)c(Cl)c1)C(=O)NC1(c2ccccn2)CC1,"cell-free assay, competition with immobilised ligand",1 µM,100%
C[C@@H](c1ccc(-n2cnc3c(N)ncnc32)cc1)N1CCc2nn(C)c(Cc3ccccc3)c2C1=O,"binding, competition with immobilised ligand",0.1 µM,84%
O=S(=O)(NC1CCC(c2cc(F)ccc2F)(S(=O)(=O)c2ccc(Cl)cc2)CC1)C(F)(F)F (stereo not shown),"cell-free assay, competition with immobilised ligand",1 µM,100%
O=C(c1ccc(Nc2nccc(-c3cc4ccccc4s3)n2)cc1)N1CCC(N2CCCC2)CC1,"binding, competition with immobilised ligand",1 µM,23%
